The source of these data is ChEMBL document CHEMBL4052596, “Dioncophyllines C2, D2, and F and Related Naphthylisoquinoline Alkaloids from the Congolese Liana Ancistrocladus ileboensis with Potent Activities against Plasmodium falciparum and against Multiple Myeloma and Leukemia Cell Lines” (J Nat Prod, 2017).

For data set [1], the system named is Plasmodium falciparum. Put plainly: Antiprotozoal activity against erythrocytic stage of Plasmodium falciparum NF54 after 48 hrs by [3H]- hypoxanthine incorporation assay. Format: functional. The essentials: (§1)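 In vitro tests against P. falciparum NF54, T. cruzi, T. b. rhodesiense and L. donovani, with cytotoxicity on rat skeletal myoblast L6 host cells.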

A further data set has as its system Trypanosoma cruzi. Briefly: Antiprotozoal activity against trypomastigote stage of Trypanosoma cruzi Tulahuen C2C4 infected in rat L6 cells using preincubated for 96 hrs by CPRG/Nonidet-based inverted microscopy. Format: functional, cell-based. The essentials: as §1
The test system of data set [2] is Trypanosoma brucei rhodesiense. Briefly: Antiprotozoal activity against patient derived Trypanosoma brucei rhodesiense STIB 900 bloodstream form after 72 hrs by Alamar Blue assay. It counts as functional. Particulars: STIB 900, 72 h. The essentials:
as §1
Background: The colour change of resazurin is a common sign of viable cells or microbes.

The test system of the next data set is Leishmania donovani. Put plainly: Antiprotozoal activity against amastigote form of Leishmania donovani MHOM/ET/67/L82 after 72 hrs by Alamar Blue assay. Particulars: MHOM/ET/67/L82, 72 h. Format: functional. The essentials: as §1
A further data set relates to L6. Briefly: Cytotoxicity against rat L6 cells after 72 hrs by Alamar Blue assay. It counts as cell-based. The note with it: L6, 72 h. The essentials: as §1
Data set [3] in a line: Selectivity index, ratio of IC50 for rat L6 cells to IC50 for erythrocytic stage of Plasmodium falciparum NF54. It counts as toxicity. Particulars: read-out: Ratio IC50. In outline: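 Ratio of the L6 cell IC50 to the P. falciparum IC50. Each IC50 is the mean of two independent assays.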
Data set [4] in a line: Induction of apoptosis in human INA-6 cells after 3 days by V-FITC/ propidium iodide staining-based flow cytometric analysis. It counts as functional, cell-based. In outline: (§2)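 INA-6 multiple myeloma cells, or mononuclear cells from the peripheral blood of healthy donors, exposed to a range of concentrations for 3 d, with melphalan as reference. Cells stained 10 min with annexin V-FITC and PI in HEPES binding buffer pH 7.4 (140 mM NaCl, 2.5 mM CaCl2), then analysed by flow cytometry. The annexin/PI double-negative fraction counted as viable, and EC50 derived from dose-response curves.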
Background: In flow cytometry, cells or beads pass a laser one at a time.

The next data set deals with PBMC. Put plainly: Induction of apoptosis in human PBMC after 3 days by V-FITC/ propidium iodide staining-based flow cytometric analysis. The note with it: 72 h. Format: cell-based. In outline: as §2
Data set [5] concerns CCRF-CEM. Put plainly: Growth inhibition of human CCRF-CEM cells at 10 uM by resazurin assay relative to control. It counts as functional. Particulars: read-out: GI. The essentials:
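Drug-sensitive CCRF-CEM leukemia cells treated at a single concentration of 10 μM, with doxorubicin as reference and DMSO vehicle (under 1.0%) as negative control. Viability read by resazurin fluorescence (ex 544, em 590 nm) relative to untreated cells. Three independent experiments, six parallel measurements each.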

Data set [6] deals with CCRF-CEM. Put plainly: Growth inhibition of human CCRF-CEM cells by resazurin assay. Format: functional, cell-based. In outline:
(§3)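 CCRF-CEM cells and the P-glycoprotein-overexpressing multidrug-resistant subline CEM/ADR5000 treated over a range of concentrations, with doxorubicin as positive control and DMSO (under 1.0%) as negative control. Resazurin fluorescence read at ex 544/em 590 nm against untreated cells. IC50 taken from a calibration curve by linear regression. Mean ± SD of three independent experiments, six parallel measurements each.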

A short description of data set [7]: Resistance index, ratio of IC50 for human CEM/ADR5000 cells to IC50 for human CCRF-CEM cells. It counts as functional. In outline: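 Degree of resistance is the IC50 for CEM/ADR5000 divided by the IC50 for CCRF-CEM. Both come from resazurin viability dose-response curves over three independent experiments.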
For the next data set, the system named is ADR5000 cell line. Briefly: Growth inhibition of human multi-drug resistant CEM/ADR5000 cells by resazurin assay. Format: functional, cell-based. In outline: as §3
The test system of data set [8] is Plasmodium falciparum. Put plainly: Antiprotozoal activity against erythrocytic stage of chloroquine and pyrimethamine resistant Plasmodium falciparum K1 after 48 hrs by [3H]- hypoxanthine incorporation assay. It counts as functional.
The nature of data set [9]: Selectivity index, ratio of IC50 for rat L6 cells to IC50 for erythrocytic stage of chloroquine and pyrimethamine resistant Plasmodium falciparum K1. Format: toxicity. The note with it: read-out: Ratio IC50. The essentials:
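Selectivity index: IC50 toward rat skeletal myoblast L6 cells (in vitro cytotoxicity, previously published method) divided by IC50 against P. falciparum K1; each IC50 is the mean of two independent assays.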

The term IC50 denotes the concentration that gives 50% inhibition. One may read the EC50 as the concentration needed to bring the measured effect to its halfway point. Low values mean an effect from little substance, high ones a need for much substance.

As for `COc1cc2c(c(OC)c1-c1c(C)cc(OC)c3c(OC)cccc13)[C@@H](C)N[C@@H](C)C2`, the 50% inhibitory concentration (IC50) turned out to be 0.726 µM with Plasmodium falciparum [1]; 12.4 µM in the data set on Trypanosoma cruzi; 0.313 µM in [2]; 25.4 µM in the data set on Leishmania donovani; 30 µM in the data set on L6. Also, the selectivity ratio in data set [3] came out at 41. In [4] (Homo sapiens, INA-6, 72 h), the EC50 amounted to 4.8 µM.
As to `COc1ccc(-c2ccc3c(c2O)[C@@H](C)N[C@H](C)C3)c2cc(C)cc(OC)c12`, the IC50 in the data set with Plasmodium falciparum [1] was 0.228 µM; in the data set with Trypanosoma cruzi, 26.3 µM; in data set [2], 8.08 µM; with Leishmania donovani, above 265 µM; in the data set with L6, 4.02 µM; in the data set on CCRF-CEM [6] it was 1.86 µM. The same compound displayed a 50% inhibitory concentration (IC50) in the data set with ADR5000 cell line of 5.31 µM. Besides, the selectivity ratio in data set [3] came to 17.6. The EC50 amounted to 2.6 µM in data set [4] (Homo sapiens, INA-6, 72 h) and 19 µM in the data set on PBMC. For the same compound, in the data set with CCRF-CEM [5], the inhibition of growth at 10 µM is below 50%. Moreover, in data set [7], the “Ratio IC50” value turned out to be 2.9.
Compound `N[C@@H](Cc1ccc(N(CCCl)CCCl)cc1)C(=O)O` yielded a concentration for a half-maximal effect (EC50) in [4] (Homo sapiens, INA-6, 72 h) of 2 µM. This counts as single-digit micromolar.
In the case of `COc1cccc2c(-c3ccc(O)c4c3C[C@@H](C)N[C@H]4C)c(C)cc(OC)c12`, the half-maximal inhibitory concentration (IC50) in the data set on Plasmodium falciparum [1] came out at 0.702 µM; in the data set on Trypanosoma cruzi it was 44.5 µM; in data set [2], 4.83 µM; in the data set on Leishmania donovani, 228 µM; in the data set with L6, 43.3 µM. The selectivity ratio in data set [3] stood at 61.7.
`COc1ccc(-c2ccc(O)c3c2C[C@@H](C)N[C@H]3C)c2cc(C)cc(OC)c12`: the concentration for half-maximal inhibition (IC50) with Plasmodium falciparum [1] worked out at 0.09 µM; in the data set with Plasmodium falciparum [8], 0.045 µM; with Trypanosoma cruzi it was 14.6 µM; in data set [2], 0.585 µM; with Leishmania donovani, 107 µM; in the data set on L6, 14.5 µM. Besides, the selectivity ratio was determined as 161 in [3] and 323 in [9]. The concentration giving a half-maximal response (EC50) in [4] (Homo sapiens, INA-6, 72 h) came to 21 µM; with PBMC, 16 µM.
With `COc1cc2c(c(O)c1-c1c(C)cc(OC)c3c(OC)cccc13)C(C)=N[C@H](C)C2`, the IC50 with Plasmodium falciparum [1] turned out to be 6.51 µM; with Trypanosoma cruzi, 104 µM; in data set [2], 22.7 µM; in the data set on Leishmania donovani, 146 µM; in the data set with L6, 34.9 µM. In data set [3], the selectivity ratio amounted to 5.4.
`COc1cccc2c(-c3ccc4c(c3O)[C@@H](C)N[C@H](C)C4)c(C)cc(O)c12` (stereo in doubt; P-11) came in with a concentration giving a half-maximal response (EC50) in [4] (ina-6) of 2.7 µM.
As to `COc1cccc2c(-c3ccc4c(c3O)[C@@H](C)N[C@H](C)C4)c(C)cc(OC)c12` [DIONCOPHYLLINE A], the EC50 in [4] (Homo sapiens, INA-6, 72 h) is 0.22 µM. The inhibition of growth at 10 µM in the data set with CCRF-CEM [5] is below 50%. For the same compound, the IC50 stood at 0.243 µM in the data set with CCRF-CEM [6] and 0.52 µM with ADR5000 cell line. The “Ratio IC50” value in data set [7] was found to be 2.1.
With `COc1cccc2c(-c3ccc4c(c3O)[C@@H](C)N[C@H](C)C4)c(C)cc(O)c12` (stereo in doubt; M-11), the EC50 in data set [4] (ina-6) is 16 µM; in the data set with PBMC, 50 µM.
On to `COc1cccc2c(-c3ccc4c(c3O)[C@@H](C)N(C(C)=O)[C@H](C)C4)c(C)cc(OC)c12` [N-ACETYLDIONCOPHYLLINE A], for which, in data set [4] (Homo sapiens, INA-6, 72 h), a half-maximal effect (EC50) was put at 0.8 µM.
Regarding `COc1cc(C)c(-c2ccc(O)c3c2C[C@@H](C)N[C@@H]3C)c2cccc(O)c12` [DIONCOPHYLLINE C], the concentration giving a half-maximal response (EC50) amounted to 7.5 µM in data set [4] (Homo sapiens, INA-6, 72 h) and 9 µM in the data set on PBMC.
Take `COc1cc(C)c(-c2ccc3c(c2O)[C@@H](C)N[C@H](C)C3)c2cccc(O)c12`: the midpoint of the response in data set [4] (Homo sapiens, INA-6, 72 h), the EC50, lay at 1.5 µM.
For the compound `COc1ccc(-c2ccc3c(c2O)[C@@H](C)N(C)[C@H](C)C3)c2cc(C)cc(OC)c12`, the concentration for half-maximal inhibition (IC50) came out at 0.107 µM in the data set on Plasmodium falciparum [1]; 55 µM in the data set with Trypanosoma cruzi; 13.7 µM in [2]; 136 µM with Leishmania donovani; 62.8 µM in the data set on L6. Besides, in data set [3], the selectivity ratio came to 586. The compound also showed a concentration giving a half-maximal response (EC50) in data set [4] (Homo sapiens, INA-6, 72 h) of 32 µM.
For the compound `COc1cccc2c1C(=O)c1c(O)c3c(c(O)c1C2=O)C[C@@](O)(C(=O)CO)C[C@@H]3O[C@H]1C[C@H](N)[C@H](O)[C@H](C)O1` [DOXORUBICIN], the figures for the concentration for half-maximal inhibition (IC50) in the data set on CCRF-CEM [6] and with ADR5000 cell line were 0.017 µM and 30.1 µM, respectively. Also, the “Ratio IC50” value in data set [7] worked out at 1769.
As to `O=C(Cn1ccnc1[N+](=O)[O-])NCc1ccccc1` [BENZNIDAZOLE], in the data set with Trypanosoma cruzi, it took 2.32 µM to reach half-maximal inhibition (IC50).
